The source of these data is ChEMBL document CHEMBL4602627, “Further exploration of the structure-activity relationship of imidazoquinolines; identification of potent C7-substituted imidazoquinolines” (Bioorg Med Chem Lett, 2020).

Data set [1] addresses T1, Toll-like receptor 7/8 (Canis lupus familiaris) (UniProt A1XC23+H6BA89). The experiment in a line: Agonist activity at TLR7/8 in dog PBMC assessed as increase in IFN-gamma secretion at 20 uM measured over 29 hrs by ELISA. (In general: An ELISA detects its analyte on a solid surface through an enzyme-linked reagent.)
For data set [2], the target named is T1, Toll-like receptor 7/8 (Canis lupus familiaris). The experiment in a line: Agonist activity at TLR7/8 in dog PBMC assessed as maximal increase in IFN-gamma secretion at 20 uM after 30 to 48 hrs by ELISA. The class given is cell-based.
For data set [3] the target is unchanged. The data set can be described thus: Agonist activity at TLR7/8 in dog PBMC assessed as increase in TNFalpha secretion at 20 uM measured over 29 hrs by ELISA.
Data set [4] shares this target. The experiment in a line: Agonist activity at TLR7/8 in dog PBMC assessed as maximal increase in TNFalpha secretion at 20 uM after 30 to 48 hrs by ELISA. The class given is cell-based.
The target is the same in data set [5]. The experiment in a line: Agonist activity at TLR7/8 in dog PBMC assessed as IL-6 secretion at 20 uM after 29 hrs by ELISA (reference value: 310 +/- 90 pg/ml). Type of data set: cell-based. Summed up:
(§1)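 Canine PBMCs (2 × 10^6 cells/mL) were incubated with agonist at 20 µM for 29 h. TNFα, IL-12, IL-6, IL-10, IL-2 and IFNγ in the medium were measured by ELISA, in triplicate. Vehicle was 1% DMSO in water.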

Data set [6] has the same target. The experiment in a line: Agonist activity at TLR7/8 in dog PBMC assessed as IL-12 secretion at 20 uM after 29 hrs by ELISA (reference value: 18 +/- 8 pg/ml). Type of data set: cell-based. Summed up:
as §1

Data set [7] in a line: Solubility of the compound at >100 uM. Type of data set: physicochemical.
The target in data set [8] is T1, Toll-like receptor 7/8 (Canis lupus familiaris). The data set can be described thus: Agonist activity at TLR7/8 in dog PBMC assessed as TNFalpha secretion at 20 uM after 29 hrs by ELISA (reference value: 8 +/- 2 pg/ml). The class given is cell-based. Summed up: as §1
For data set [9] the target is unchanged. The data set can be described thus: Agonist activity at TLR7/8 in dog PBMC assessed as IL-2 secretion at 20 uM after 29 hrs by ELISA (reference value: 47 +/- 20 pg/ml). Type of data set: cell-based. Summed up: as §1
For data set [10] the target is unchanged. The data set can be described thus: Agonist activity at TLR7/8 in dog PBMC assessed as IFNgamma secretion at 20 uM after 29 hrs by ELISA (reference value: 0.4 +/- 0.7 pg/ml). Type of data set: cell-based. Summed up:
as §1

The target is the same in data set [11]. The experiment in a line: Agonist activity at TLR7/8 in dog PBMC assessed as IL-10 secretion at 20 uM after 29 hrs by ELISA (reference value: 33 +/- 16 pg/ml). Type of data set: cell-based. Summed up: as §1
Data set [12] has the same target. The data set can be described thus: Agonist activity at TLR7/8 in dog PBMC assessed as increase in IL-12 secretion at 20 uM measured over 29 hrs by ELISA.
Data set [13] has the same target. The experiment in a line: Agonist activity at TLR7/8 in dog PBMC assessed as maximal increase in IL-12 secretion at 20 uM after 30 to 48 hrs by ELISA. Type of data set: cell-based.

Calls of active or inactive are those of the source. The rule behind the calls is not given here.

`CCOCc1nc2c(N)nc3cc(Cl)ccc3c2n1CC(C)(C)O`: the result in data set [1], in data set [2], in data set [3], in data set [4], in [12] and in data set [13] was Active. Besides, the Activity in data set [5] came out at 320 pg/mL; in data set [6] it was 1900 pg/mL; in data set [8] it was 70 pg/mL; in [9], 76 pg/mL; in [10], 16 pg/mL; in data set [11], 12 pg/mL. Besides, the solubility entry in data set [7] is recorded as “Insoluble”.

For the molecule `CCCCc1nc2c(N)nc3cc(OC)ccc3c2n1CC(C)C`, the result in data set [2], in [3], in [4], in data set [12] and in [13] was Active. Also, the Activity was 500 pg/mL in data set [5]; 746 pg/mL in [6]; 49 pg/mL in data set [8]; 30 pg/mL in data set [9]; 0 pg/mL in [10]; 37 pg/mL in [11]. For the same molecule, in data set [7], the solubility entry is listed as “Insoluble”.

As for `CCOCc1nc2c(N)nc3cc(Cl)ccc3c2n1CC(C)C`, the result in data set [1], in data set [2], in data set [3], in data set [4], in data set [12] and in data set [13] was Active. Besides, the Activity in data set [5] is 280 pg/mL; in data set [6], 781 pg/mL; in [8], 114 pg/mL; in data set [9], 50 pg/mL; in data set [10], 5 pg/mL; in data set [11], 20 pg/mL. Also, in [7], the solubility result is on record as “Insoluble”.

On to `CC(C)Cn1cnc2c(N)nc3ccccc3c21` [IMIQUIMOD], for which the outcome in data set [1], in data set [2], in data set [3], in data set [4], in data set [12] and in [13] was Active. Besides, the Activity was found to be 300 pg/mL in data set [5]; 1200 pg/mL in [6]; 25 pg/mL in data set [8]; 85 pg/mL in [9]; 18 pg/mL in data set [10]; 16 pg/mL in data set [11]. Besides, the solubility entry in data set [7] is on record as “Insoluble”.

`CCCCc1nc2c(N)nc3cc(C#N)ccc3c2n1CC(C)(C)O`: the result in data set [1], in [2], in data set [3], in [4], in [12] and in data set [13] was Active. Further, the Activity in data set [5] was 290 pg/mL; in [6] it was 418 pg/mL; in data set [8] it was 44 pg/mL; in data set [9], 45 pg/mL; in data set [10], 12 pg/mL; in [11], 14 pg/mL. Besides, the solubility result in data set [7] is reported as “Insoluble”.

On to `CCOCc1nc2c(N)nc3ccccc3c2n1CC(C)(C)O` [RESIQUIMOD], for which the result in data set [1], in data set [2], in data set [3], in [4], in data set [12] and in [13] was Active. For the same molecule, the Activity was 380 pg/mL in data set [5]; 2800 pg/mL in data set [6]; 190 pg/mL in data set [8]; 120 pg/mL in data set [9]; 26 pg/mL in data set [10]; 21 pg/mL in data set [11]. In addition, the solubility result in data set [7] is “Insoluble”.

With `CCOCc1nc2c(N)nc3cc(C#N)ccc3c2n1CC(C)(C)O`, the result in [3], in data set [4] and in data set [13] was Active. In addition, the Activity was 214 pg/mL in [5]; 13 pg/mL in [6]; 80 pg/mL in data set [8]; 46 pg/mL in data set [9]; 0.2 pg/mL in data set [10]; 6 pg/mL in [11]. In addition, in data set [7], the solubility entry was “Insoluble”.

Consider `CCCCc1nc2c(N)nc3cc(C#N)ccc3c2n1CC(C)C`, for which the result in data set [1], in [2], in data set [3], in data set [4], in data set [12] and in [13] was Active. The Activity is 350 pg/mL in [5]; 920 pg/mL in [6]; 10 pg/mL in data set [8]; 60 pg/mL in [9]; 13 pg/mL in data set [10]; 37 pg/mL in data set [11]. Also, the solubility entry in data set [7] is “Insoluble”.

Turning to `CCCCc1nc2c(N)nc3cc(Cl)ccc3c2n1CC(C)C`, the result in [1], in data set [2], in [3], in data set [4], in data set [12] and in data set [13] was Active. In addition, the Activity in [5] stood at 240 pg/mL; in data set [6], 760 pg/mL; in data set [8], 91 pg/mL; in data set [9] it was 63 pg/mL; in data set [10] it was 7 pg/mL; in data set [11], 14 pg/mL. In data set [7], the solubility result is given as “Insoluble”.

For the molecule `CCOCc1nc2c(N)nc3cc(C#N)ccc3c2n1CC(C)C`, the outcome in [1], in [2], in [4], in data set [12] and in [13] was Active. For the same molecule, the Activity in [5] worked out at 71 pg/mL; in [6], 190 pg/mL; in data set [8] it was 7 pg/mL; in [9] it was 57 pg/mL; in data set [10], 4 pg/mL; in [11] it was 6 pg/mL. Besides, the solubility entry in [7] is reported as “Insoluble”.
